Starred links: 1 amine or outer side, 2 acyl side, 3 side chain; linkers in the order of their positions; H or OH if unused. Non-standard residues stand in square brackets, D forms with d. Residues, ends and D or L forms follow the SMILES beside them. Gly(9-fluorenyl) = N[C@H](C(=O)O)C1c2ccccc2-c2ccccc21; X1 = O=C([C@@H](N[*:1])C1CCc2ccccc21)[*:2]; Dip = N[C@H](C(=O)O)C(c1ccccc1)c1ccccc1

The species named for assay [1] is Cavia porcellus. Kind of assay: pKB value of compound was determined in presence of antagonist RP-67580 at conc. of 10e-7 M. It counts as functional. In outline: (§1)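 Guinea pig ileum strips (1 cm, terminal portion, males 300–400 g) in oxygenated Tyrode at 37 °C, 1 g tension. Agonist added cumulatively, doubling bath concentration at each steady response. Antagonist RP-67,580, one concentration (10⁻⁷ M), preincubated 5 min before first agonist addition. pKB = log(dose ratio − 1) − log([antagonist]); three independent determinations.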

The species entered for assay [2] is Cavia porcellus. Kind of assay: pKb value of compound was determined in presence of antagonist RP-67580 at conc. of 10e-7 M. It counts as functional. In short, it runs like this:
as §1

What is called pKB is the negative decadic logarithm of the KB, by convention in mol/L. `CSCC[C@H](NC(=O)[C@H](CC(C)C)NC(=O)[C@@H]1CCCN1C(=O)[C@@H](NC(=O)[C@H](Cc1ccccc1)NC(=O)[C@H](CCC(N)=O)NC(=O)[C@H](CCC(N)=O)NC(=O)[C@@H]1CCCN1C(=O)[C@H](CCCCN)NC(=O)[C@@H]1CCCN1C(=O)[C@@H](N)CCCN=C(N)N)C(c1ccccc1)c1ccccc1)C(N)=O` (H-RPKPQQF[Dip]PLM-NH2): the pKB in the assay filed under Cavia porcellus [1] is on record as 7.25.

As a reminder, the pKb is −log10 of the Kb, conventionally taken in molar units. Consider `CSCC[C@H](NC(=O)[C@H](CC(C)C)NC(=O)CNC(=O)[C@@H](NC(=O)[C@@H](NC(=O)[C@H](CCC(N)=O)NC(=O)[C@H](CCC(N)=O)NC(=O)[C@@H]1CCCN1C(=O)[C@H](CCCCN)NC(=O)[C@@H]1CCCN1C(=O)[C@@H](N)CCCN=C(N)N)C1CCc2ccccc21)C1c2ccccc2-c2ccccc21)C(N)=O` (some centres not stated) (H-RPKPQQ[X1][Gly(9-fluorenyl)]GLM-NH2), for which, in the assay filed under Cavia porcellus [2], the pKb was 7.1.

The values are drawn from ChEMBL document CHEMBL1127523, “Design and synthesis of side-chain conformationally restricted phenylalanines and their use for structure-activity studies on tachykinin NK-1 receptor” (J Med Chem, 1994).
